High-throughput results (PubChem BioAssay)
RGS4 act: potentiators or activators of RGS4. AID 463111. B-score at 10 µM. actives 0.92% (n = 310,000). HEK293 M3R/inducible RGS4, carbachol calcium flux Fluo4; hits give low values;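 active means B-score of the integrated calcium signal more than 4 SD below the library mean, with starting fluorescence not abnormally high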;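 further: negative B-score means reduced calcium response which marks RGS4 activation or potentiation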
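test system = M3R-expressing HEK293 line, RGS4 induced by doxycycline | probe or stimulus = carbachol at ECmax as muscarinic agonist stimulus | timing = dye loading 30 min 37 °C, buffer rest 30 min RT | signal = calcium dye Fluo4 fluorescence | evaluation = B score from integrated fluorescence ratio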
MrgX1 antagonist: blocks BAM8-22 activation of human MrgX1 receptor; B-score at 10 µM; MRGX1-HEK293 calcium flux, Fluo-4, BAM8-22 antagonism; hits give low values; AID 588676; Q96LB2; actives 1.3% (n = 310,000);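 active means calcium-response B-score plate-corrected more than 3 library SD below zero, starting fluorescence within 5 deviations, no agonist response on first addition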;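 further: peak minus trough fluorescence over baseline after final BAM8-22 challenge near maximal dose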
Target sequence (Q96LB2 whole entry, looked up): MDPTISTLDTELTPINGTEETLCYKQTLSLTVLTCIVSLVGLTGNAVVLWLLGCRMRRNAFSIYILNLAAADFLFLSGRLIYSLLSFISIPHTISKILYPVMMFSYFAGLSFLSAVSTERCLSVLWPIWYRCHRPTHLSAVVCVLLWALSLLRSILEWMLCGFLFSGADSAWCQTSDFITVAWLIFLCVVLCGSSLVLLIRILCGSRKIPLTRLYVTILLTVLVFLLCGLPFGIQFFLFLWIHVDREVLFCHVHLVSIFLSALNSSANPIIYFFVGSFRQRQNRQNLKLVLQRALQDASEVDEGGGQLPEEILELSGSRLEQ
MrgX1 ag: agonists of human MrgX1 receptor; MrgX1-HEK293 cells, Fluo-4 calcium fluorescence, agonist mode; hits give high values; B-score at 10 µM; actives 0.44% (n = 310,000); Q96LB2; AID 588627;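 active means calcium response B-score plate-corrected fluorescence ratio at least 3 library SD, with starting fluorescence B-score inside 5 SD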
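Assay system: MrgX1-expressing HEK293 cells / Amount: fifteen thousand cells per well / Doses: test compound in the initial addition of three / Timing: cells plated overnight, dye loaded 0.5 h 37 °C, 0.5 h room temperature / Technique: kinetic calcium dye fluorescence, Fluo-4 NW / Control set: positive and negative controls per plate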
RGS4 inh: inhibitors of human RGS4. P49798. HEK293 M3R/RGS4 inducible, Fluo-4 calcium flux; hits give high values; triggered by carbachol at its EC20. B-score at 10 µM. actives 0.45% (n = 310,000). AID 463165;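 active means B-score, a plate-corrected calcium signal, over three deviations above library mean, with baseline fluorescence within five deviations of library mean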;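 further: RGS4 expression induced by doxycycline in cells with stable M3 receptor; B-score is computed from the integrated fluorescence ratio over baseline after carbachol; higher B-score means a larger calcium signal and so more RGS4 inhibition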
Target sequence (P49798 whole entry, looked up): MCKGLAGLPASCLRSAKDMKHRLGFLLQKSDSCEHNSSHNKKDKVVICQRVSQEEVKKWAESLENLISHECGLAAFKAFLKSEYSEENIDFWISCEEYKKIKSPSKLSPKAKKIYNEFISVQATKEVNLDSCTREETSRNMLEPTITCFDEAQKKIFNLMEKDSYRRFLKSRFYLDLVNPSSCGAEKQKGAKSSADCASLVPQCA
MrgX1 allo act: human MrgX1 positive allosteric modulation, primary screen; Q96LB2; MrgX1-HEK293, Fluo-4 calcium flux, FDSS; hits give high values; B-score at 10 µM; actives 0.63% (n = 310,000);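 active means plate-corrected calcium response at least 3 library SD above typical, normal starting fluorescence, not activating the receptor alone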;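 further: compound read alongside a low EC10 to EC30 dose of BAM8-22 agonist; peak minus trough fluorescence over baseline measured at the second addition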
RGS4 block valid: validation of RGS4 inhibitors; shares compounds with RGS4 inh; HEK293 M3R/RGS4, carbachol calcium Fluo-4 fluorescence; carbachol added at its EC20; 0 = buffer wells, 100 = carbachol control; calcium response, % at 10 µM; actives 65% (n = 1,700); AID 492999;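 active means duplicate-averaged calcium response above the buffer-only control mean plus 5 SD of those controls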;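 further: integrated fluorescence ratio F max minus min over baseline F0; higher response in RGS4-induced cells means RGS4 inhibition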
M3R Ca ctr: counter-screen for RGS4 inhibitors: effect in non-induced cells. shares compounds with RGS4 inh. HEK293 M3R non-induced, carbachol calcium Fluo-4; submaximal (EC20) carbachol stimulus; buffer wells 0%, carbachol control wells 100%. activity (percent), % at 10 µM. actives 20% (n = 1,900); call rule not given here;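 further: RGS4 induction absent so cells express M3R without RGS4; higher means more calcium signal and flags a non-specific hit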
RGS4 inh ctr2: second RGS4 inhibitor counter-screen in uninduced cells lacking carbachol; AID 493001; shares compounds with RGS4 inh; actives 22% (n = 1,900); HEK293 M3R/RGS4 non-induced, Fluo-4 calcium, no carbachol; normalised: buffer wells 0%, carbachol wells 100%; calcium response (agonist-mode artifact), % at 10 µM;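 active means duplicate-averaged calcium rise in uninduced cells above buffer wells' mean plus 5 SD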
Hits are given with their value; i = inactive; nt = no result shown. The list is not random: actives were taken first. Their share in the collection is about 3.5%.

SMILES	RGS4 act	MrgX1 antagonist	MrgX1 ag	RGS4 inh	MrgX1 allo act	RGS4 block valid	M3R Ca ctr	RGS4 inh ctr2
O=C(O)c1ccc(Cn2cc(/C=C\[N+](=O)[O-])c3ccccc32)o1	i	i	i	i	i	i	i	i
C/C(=N\N=C1\NC(=O)C(CC(=O)Nc2ccc(Cl)cc2)S1)c1ccco1 (stereo unspecified)	i	i	i	i	i	nt	nt	nt
Cc1ccc(SC(CC(=O)c2ccc(F)cc2)C(=O)O)cc1 (stereo unspecified)	i	i	i	i	i	nt	i	i
Cc1cc(C)n(C(C[N+](=O)[O-])c2ccc(Cl)cc2)n1 (stereo unspecified)	i	i	i	14	i	8.0%	44%	22%
CCOC(=O)c1cc(S(=O)(=O)N2CCC(C)CC2)cn1C	i	i	i	i	i	nt	nt	nt
CCN(Cc1ccccc1)C(=O)Cn1c(=O)n(CC(=O)N2CCCCC2)c(=O)c2sccc21	i	i	i	i	i	nt	43.5%	i
CCOC(=O)[C@@H]1[C@H]2COc3cc(OC)ccc3[C@H]2N2C(=O)N(c3cccc(Cl)c3)C(=O)[C@]12C	i	i	i	i	i	i	i	i
CCCCNc1nnc(SCC(=O)c2c[nH]c3ccccc23)s1	i	i	i	i	i	nt	nt	nt
Oc1ccc(Nc2nc(NCC3CCCO3)c3ccccc3n2)cc1 (stereo unspecified)	i	nt	nt	i	nt	nt	nt	nt
CCC1(C)Cc2ccccc2-c2nc(NCCCO)[nH]c(=O)c21 (stereo unspecified)	i	i	i	i	i	nt	39%	i
O=C(/C=C/c1ccc(O)c(O)c1)c1ccccc1O	i	i	i	13	14	25%	48%	i
O=C(O)/C=C/C(=O)NCc1ccccc1	i	i	i	i	i	nt	nt	nt
CC1=NN(c2ccc(F)cc2)C(=O)C1C(c1cccc(O)c1)c1c(C)[nH]n(-c2ccc(F)cc2)c1=O (stereo unspecified)	i	i	i	9.7	i	13%	i	i
Cn1c(SCC(=O)Nc2ccc3c(c2)oc2ccccc23)nnc1-c1ccccc1	i	i	i	5.1	i	7.5%	i	i
COc1ccc(NC(=O)c2nc[nH]c2C(=O)N[C@H](C)c2ccccc2)cc1	i	i	i	7.6	i	18%	i	i
O=C1Nc2ccccc2/C1=C/C(=O)c1cccs1	i	i	i	7.1	i	14%	i	i
O=[N+]([O-])c1cc(Cl)cc(/C=N/NC(=S)Nc2ccc(S(=O)(=O)N3CCOCC3)cc2)c1O	i	i	i	i	i	i	i	i
COc1ccc(CCNC(=S)NCCc2ccc(OC)c(OC)c2)cc1OC	i	i	i	i	i	nt	nt	nt
O=C(CSc1nc2ccccc2[nH]1)Nc1ccc(F)cc1	i	i	i	i	i	nt	nt	nt
O=C(N/N=C/c1ccc(-c2cccc([N+](=O)[O-])c2)o1)[C@H]1C[C@@H]1c1ccccc1	i	i	i	5.66	i	i	i	i
O=C(NNc1c2ccccc2nc2ccccc12)c1ccccc1O	i	i	i	i	i	nt	nt	nt
Cc1ccc(NS(=O)(=O)c2ccc(C(=O)N3CCC3)cc2)cc1	i	i	i	i	i	nt	nt	nt
Cc1c(Cl)c([N+](=O)[O-])nn1CC(=O)N1CCN(Cc2ccccc2)CC1	i	i	i	i	i	nt	nt	nt
Cc1ccc(Cn2nnc3c(=O)[nH]c(C4CCN(C(=O)Cc5cccs5)CC4)nc32)cc1	i	i	i	i	i	nt	i	i
Cc1ccc(CNC(=O)c2cn(C3CCCCC3)c(=O)c3c2c2ccccc2n3C)o1	i	i	i	6.1	i	13%	i	i
O=C(O)c1ccc(S(=O)(=O)N2CCSCC2)cc1	i	i	i	i	i	nt	nt	nt
CCCCc1ccc(NC(=O)CSc2nc(=O)n(CCCN3CCOCC3)c3c2CCC3)cc1	i	i	i	i	i	nt	nt	nt
